{
  "source": "ChEMBL document CHEMBL5705905",
  "about": "“Pharmacological targeting of kinases MST1 and MST2 augments tissue repair and regeneration” (Sci Transl Med, 2016)",
  "key": {"[1]": {"test_system": "Tyrosine-protein kinase ABL1 (Homo sapiens), P00519 [Q252H]", "assay": "Inhibition of phosphorylated ABL1 Q252H mutant (unknown origin) assessed as remaining activity at 1 uM by Kinome scan method relative to control"}, "[2]": {"target": "ALK tyrosine kinase receptor (Homo sapiens) (UniProt Q9UM73)", "sequence (Q9UM73 19-1620 limits assumed)": "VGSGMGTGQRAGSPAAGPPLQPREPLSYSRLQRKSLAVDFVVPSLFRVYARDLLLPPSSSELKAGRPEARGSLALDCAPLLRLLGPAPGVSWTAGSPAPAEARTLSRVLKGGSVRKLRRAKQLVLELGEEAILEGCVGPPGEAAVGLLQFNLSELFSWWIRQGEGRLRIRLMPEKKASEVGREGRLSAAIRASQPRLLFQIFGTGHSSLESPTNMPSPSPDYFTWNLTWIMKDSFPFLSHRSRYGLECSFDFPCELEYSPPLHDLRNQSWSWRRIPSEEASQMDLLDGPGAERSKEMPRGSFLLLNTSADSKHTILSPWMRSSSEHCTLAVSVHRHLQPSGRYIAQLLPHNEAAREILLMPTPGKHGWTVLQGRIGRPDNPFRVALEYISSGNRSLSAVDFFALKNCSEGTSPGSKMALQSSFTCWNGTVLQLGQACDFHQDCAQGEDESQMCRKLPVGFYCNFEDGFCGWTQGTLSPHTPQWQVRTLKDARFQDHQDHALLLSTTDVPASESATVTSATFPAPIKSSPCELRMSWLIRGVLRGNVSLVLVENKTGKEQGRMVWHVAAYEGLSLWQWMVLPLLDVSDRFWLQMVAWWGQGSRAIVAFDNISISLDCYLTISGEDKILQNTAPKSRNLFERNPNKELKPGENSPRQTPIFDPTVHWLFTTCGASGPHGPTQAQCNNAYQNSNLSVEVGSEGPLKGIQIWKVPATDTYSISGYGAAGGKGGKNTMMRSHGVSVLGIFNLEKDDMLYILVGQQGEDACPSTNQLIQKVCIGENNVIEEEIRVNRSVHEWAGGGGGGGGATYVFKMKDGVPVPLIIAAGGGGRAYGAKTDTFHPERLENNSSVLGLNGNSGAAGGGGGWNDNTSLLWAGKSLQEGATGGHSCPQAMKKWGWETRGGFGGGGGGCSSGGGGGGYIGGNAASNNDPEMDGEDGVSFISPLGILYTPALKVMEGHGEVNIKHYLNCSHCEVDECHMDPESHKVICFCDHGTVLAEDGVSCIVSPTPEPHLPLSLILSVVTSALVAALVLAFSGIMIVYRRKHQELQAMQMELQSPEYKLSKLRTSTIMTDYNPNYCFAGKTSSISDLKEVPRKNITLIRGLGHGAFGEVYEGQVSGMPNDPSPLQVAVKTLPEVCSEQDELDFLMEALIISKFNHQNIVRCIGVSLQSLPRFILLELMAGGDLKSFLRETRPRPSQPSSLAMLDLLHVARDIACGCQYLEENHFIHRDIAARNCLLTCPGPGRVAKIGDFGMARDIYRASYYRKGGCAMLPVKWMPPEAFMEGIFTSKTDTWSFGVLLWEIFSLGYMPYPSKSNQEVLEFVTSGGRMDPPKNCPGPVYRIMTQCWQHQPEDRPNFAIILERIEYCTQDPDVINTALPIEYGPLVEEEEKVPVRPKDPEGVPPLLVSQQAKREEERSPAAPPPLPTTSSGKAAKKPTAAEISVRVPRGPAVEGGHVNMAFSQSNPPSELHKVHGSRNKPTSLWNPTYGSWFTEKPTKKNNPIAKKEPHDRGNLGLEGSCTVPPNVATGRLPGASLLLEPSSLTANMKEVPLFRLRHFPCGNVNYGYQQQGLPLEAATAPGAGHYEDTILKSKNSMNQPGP", "assay": "Inhibition of ALK (unknown origin) assessed as remaining activity at 1 uM by Kinome scan method relative to control", "summary_of_the_method": "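Active-site-dependent competition-binding (KINOMEscan) panel of 468 kinases, test compound at 1 μM (from a 10 mM DMSO stock). Read-out is ctrl% = (test signal − positive control signal)/(negative control signal − positive control signal) × 100. DMSO is the negative control (100%) and a control compound is the positive control (0%). Lower ctrl% means tighter binding.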"}, "[3]": {"target": "Calcium/calmodulin-dependent protein kinase type 1 (Homo sapiens) (UniProt Q14012)", "sequence (Q14012 whole entry, looked up)": "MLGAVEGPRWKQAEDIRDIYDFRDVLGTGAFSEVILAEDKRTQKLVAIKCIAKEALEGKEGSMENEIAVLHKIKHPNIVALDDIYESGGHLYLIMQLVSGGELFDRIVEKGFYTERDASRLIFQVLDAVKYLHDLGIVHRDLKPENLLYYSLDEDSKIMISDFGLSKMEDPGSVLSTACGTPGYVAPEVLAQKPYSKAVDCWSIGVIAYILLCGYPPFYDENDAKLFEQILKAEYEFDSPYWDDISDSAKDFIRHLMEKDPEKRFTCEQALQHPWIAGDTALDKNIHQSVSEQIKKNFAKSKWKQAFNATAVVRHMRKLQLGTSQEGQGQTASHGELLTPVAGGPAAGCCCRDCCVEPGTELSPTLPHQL", "assay": "Inhibition of CAMK1 (unknown origin) assessed as remaining activity at 1 uM by Kinome scan method relative to control", "summary_of_the_method": "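KINOMEscan active-site-dependent competition-binding panel of 468 kinases, compound at 1 μM from a DMSO stock. Result reported as ctrl% = (test signal − positive control signal)/(negative control signal − positive control signal) × 100. The negative control is DMSO (100%) and the positive control is a control compound (0%). Lower ctrl% means tighter binding.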"}, "[4]": {"target": "Calcium/calmodulin-dependent protein kinase type II subunit alpha (Homo sapiens) (UniProt Q9UQM7)", "sequence (Q9UQM7 whole entry)": "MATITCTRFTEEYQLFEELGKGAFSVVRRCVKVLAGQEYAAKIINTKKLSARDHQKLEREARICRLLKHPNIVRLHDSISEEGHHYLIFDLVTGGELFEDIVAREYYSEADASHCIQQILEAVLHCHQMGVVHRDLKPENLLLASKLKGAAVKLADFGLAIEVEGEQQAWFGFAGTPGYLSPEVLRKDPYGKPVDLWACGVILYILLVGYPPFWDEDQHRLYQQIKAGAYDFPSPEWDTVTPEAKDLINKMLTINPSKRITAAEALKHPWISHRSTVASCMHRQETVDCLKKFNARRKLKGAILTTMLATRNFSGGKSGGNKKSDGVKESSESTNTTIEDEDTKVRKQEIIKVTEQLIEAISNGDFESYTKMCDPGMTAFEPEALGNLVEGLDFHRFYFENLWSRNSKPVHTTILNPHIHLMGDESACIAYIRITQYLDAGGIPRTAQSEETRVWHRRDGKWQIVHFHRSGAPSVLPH", "assay": "Inhibition of CAMK2A (unknown origin) assessed as remaining activity at 1 uM by Kinome scan method relative to control", "summary_of_the_method": "(§1)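 Active-site-dependent competition-binding profiling (KINOMEscan) at 1 μM against a 468-kinase panel; compound supplied from a 10 mM DMSO stock. Read-out is ctrl% = (test signal − positive control signal)/(negative control signal − positive control signal) × 100. DMSO is the negative control (100%) and a control compound the positive control (0%). Lower ctrl% means tighter binding.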"}, "[5]": {"target": "Cyclin-dependent kinase 4 (Homo sapiens) (UniProt P11802)", "assay": "Inhibition of CDK4 (unknown origin) assessed as remaining activity at 1 uM by Kinome scan method relative to control", "summary_of_the_method": "as §1"}, "[6]": {"target": "Cyclin-dependent kinase 7 (Homo sapiens) (UniProt P50613)", "sequence (P50613 whole entry)": "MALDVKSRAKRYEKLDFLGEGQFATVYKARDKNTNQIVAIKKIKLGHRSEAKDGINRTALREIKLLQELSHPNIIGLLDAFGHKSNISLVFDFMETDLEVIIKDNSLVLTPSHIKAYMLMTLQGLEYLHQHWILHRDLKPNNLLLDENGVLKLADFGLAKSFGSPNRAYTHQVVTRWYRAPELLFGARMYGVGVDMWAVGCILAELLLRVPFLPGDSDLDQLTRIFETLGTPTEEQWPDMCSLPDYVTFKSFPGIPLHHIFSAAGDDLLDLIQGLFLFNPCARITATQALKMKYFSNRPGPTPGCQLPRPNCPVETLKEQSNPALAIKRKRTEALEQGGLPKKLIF", "assay": "Inhibition of CDK7 (unknown origin) assessed as remaining activity at 1 uM by Kinome scan method relative to control", "summary_of_the_method": "as §1"}, "[7]": {"test_system": "Epidermal growth factor receptor (Homo sapiens), P00533 [UNDEFINED MUTATION]", "assay": "Inhibition of EGFR S752-I759del mutant (unknown origin) assessed as remaining activity at 1 uM by Kinome scan method relative to control"}, "[8]": {"target": "Mitogen-activated protein kinase 3 (Homo sapiens) (UniProt P27361)", "sequence (P27361 whole entry)": "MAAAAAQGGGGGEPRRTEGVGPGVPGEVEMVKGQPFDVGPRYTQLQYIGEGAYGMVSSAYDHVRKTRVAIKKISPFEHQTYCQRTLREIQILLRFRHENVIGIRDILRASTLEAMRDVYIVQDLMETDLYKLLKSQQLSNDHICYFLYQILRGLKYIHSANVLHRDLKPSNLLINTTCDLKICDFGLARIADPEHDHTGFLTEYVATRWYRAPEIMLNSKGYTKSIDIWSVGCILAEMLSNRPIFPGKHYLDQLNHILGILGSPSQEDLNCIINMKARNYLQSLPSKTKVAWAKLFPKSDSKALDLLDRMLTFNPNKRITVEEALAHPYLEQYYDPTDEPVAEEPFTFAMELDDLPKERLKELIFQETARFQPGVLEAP", "assay": "Inhibition of ERK1 (unknown origin) assessed as remaining activity at 1 uM by Kinome scan method relative to control"}, "[9]": {"test_system": "Receptor-type tyrosine-protein kinase FLT3 (Homo sapiens), P36888 [UNDEFINED MUTATION]", "assay": "Inhibition of FLT3 ITD mutant (unknown origin) assessed as remaining activity at 1 uM by Kinome scan method relative to control"}, "[10]": {"test_system": "Receptor-type tyrosine-protein kinase FLT3 (Homo sapiens), P36888 [N841I]", "assay": "Inhibition of FLT3 N841I mutant (unknown origin) assessed as remaining activity at 1 uM by Kinome scan method relative to control"}, "[11]": {"target": "Homeodomain-interacting protein kinase 4 (Homo sapiens) (UniProt Q8NE63)", "assay": "Inhibition of HIPK4 (unknown origin) assessed as remaining activity at 1 uM by Kinome scan method relative to control"}, "[12]": {"target": "Insulin-like growth factor 1 receptor (Homo sapiens) (UniProt P08069)", "assay": "Inhibition of IGF1R (unknown origin) assessed as remaining activity at 1 uM by Kinome scan method relative to control"}, "[13]": {"test_system": "Leucine-rich repeat serine/threonine-protein kinase 2 (Homo sapiens), Q5S007 [G2019S]", "assay": "Inhibition of LRRK2 G2019S mutant (unknown origin) assessed as remaining activity at 1 uM by Kinome scan method relative to control"}, "[14]": {"target": "Mitogen-activated protein kinase kinase kinase 15 (Homo sapiens) (UniProt Q6ZN16)", "assay": "Inhibition of MAP3K15 (unknown origin) assessed as remaining activity at 1 uM by Kinome scan method relative to control"}, "[15]": {"target": "Dual specificity mitogen-activated protein kinase kinase 3 (Homo sapiens) (UniProt P46734)", "assay": "Inhibition of MEK3 (unknown origin) assessed as remaining activity at 1 uM by Kinome scan method relative to control"}, "[16]": {"target": "T1, Phosphatidylinositol 4,5-bisphosphate 3-kinase catalytic subunit gamma isoform (Homo sapiens, UniProt P48736)", "assay": "Inhibition of PIK3CG (unknown origin) assessed as remaining activity at 1 uM by Kinome scan method relative to control"}, "[17]": {"target": "Serine/threonine-protein kinase pim-1 (Homo sapiens) (UniProt P11309)", "sequence (P11309 whole entry, looked up)": "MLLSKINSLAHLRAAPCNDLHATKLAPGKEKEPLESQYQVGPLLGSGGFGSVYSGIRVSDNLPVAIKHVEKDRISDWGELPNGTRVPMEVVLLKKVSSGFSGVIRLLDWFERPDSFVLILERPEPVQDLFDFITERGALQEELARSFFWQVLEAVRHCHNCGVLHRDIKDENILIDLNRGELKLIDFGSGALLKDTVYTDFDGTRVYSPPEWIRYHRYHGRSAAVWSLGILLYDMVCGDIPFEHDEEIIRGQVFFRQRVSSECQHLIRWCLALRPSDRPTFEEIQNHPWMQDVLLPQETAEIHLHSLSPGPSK", "assay": "Inhibition of PIM1 (unknown origin) assessed as remaining activity at 1 uM by Kinome scan method relative to control"}, "[18]": {"target": "Protein kinase C delta type (Homo sapiens) (UniProt Q05655)", "assay": "Inhibition of PRKCD (unknown origin) assessed as remaining activity at 1 uM by Kinome scan method relative to control"}, "[19]": {"target": "cAMP-dependent protein kinase catalytic subunit PRKX (Homo sapiens) (UniProt P51817)", "sequence (P51817 whole entry)": "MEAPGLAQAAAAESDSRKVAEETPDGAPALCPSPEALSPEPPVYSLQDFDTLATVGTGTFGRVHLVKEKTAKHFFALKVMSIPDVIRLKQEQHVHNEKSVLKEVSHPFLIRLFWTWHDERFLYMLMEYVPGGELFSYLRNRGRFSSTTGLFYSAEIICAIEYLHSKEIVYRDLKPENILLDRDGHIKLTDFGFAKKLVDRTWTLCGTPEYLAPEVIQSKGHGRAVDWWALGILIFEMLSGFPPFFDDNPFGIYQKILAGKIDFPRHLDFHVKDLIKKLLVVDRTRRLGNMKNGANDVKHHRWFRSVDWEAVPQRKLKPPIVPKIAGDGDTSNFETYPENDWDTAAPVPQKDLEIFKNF", "assay": "Inhibition of PRKX (unknown origin) assessed as remaining activity at 1 uM by Kinome scan method relative to control"}, "[20]": {"target": "Serine/threonine-protein kinase RIO2 (Homo sapiens) (UniProt Q9BVS4)", "assay": "Inhibition of RIOK2 (unknown origin) assessed as remaining activity at 1 uM by Kinome scan method relative to control"}, "[21]": {"target": "SRSF protein kinase 1 (Homo sapiens) (UniProt Q96SB4)", "sequence (Q96SB4 whole entry)": "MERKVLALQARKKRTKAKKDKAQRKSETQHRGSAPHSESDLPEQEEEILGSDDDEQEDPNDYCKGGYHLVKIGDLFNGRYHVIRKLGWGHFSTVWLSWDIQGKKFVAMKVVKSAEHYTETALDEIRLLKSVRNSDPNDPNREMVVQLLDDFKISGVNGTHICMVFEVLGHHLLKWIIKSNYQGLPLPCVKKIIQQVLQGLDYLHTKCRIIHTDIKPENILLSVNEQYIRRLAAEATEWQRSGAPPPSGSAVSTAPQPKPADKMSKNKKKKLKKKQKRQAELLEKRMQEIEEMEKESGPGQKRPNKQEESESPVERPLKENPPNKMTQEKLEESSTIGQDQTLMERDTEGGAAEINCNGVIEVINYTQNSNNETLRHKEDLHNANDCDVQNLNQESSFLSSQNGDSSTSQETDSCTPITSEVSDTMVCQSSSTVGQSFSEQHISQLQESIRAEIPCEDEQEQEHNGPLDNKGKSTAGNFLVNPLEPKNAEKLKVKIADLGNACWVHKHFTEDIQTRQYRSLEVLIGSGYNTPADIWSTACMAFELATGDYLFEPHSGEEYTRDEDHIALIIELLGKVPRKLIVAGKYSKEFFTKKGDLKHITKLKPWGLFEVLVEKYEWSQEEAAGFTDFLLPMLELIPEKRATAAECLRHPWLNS", "assay": "Inhibition of SRPK1 (unknown origin) assessed as remaining activity at 1 uM by Kinome scan method relative to control"}, "[22]": {"target": "STE20/SPS1-related proline-alanine-rich protein kinase (Homo sapiens) (UniProt Q9UEW8)", "assay": "Inhibition of STK39 (unknown origin) assessed as remaining activity at 1 uM by Kinome scan method relative to control"}, "[23]": {"target": "Activated CDC42 kinase 1 (Homo sapiens) (UniProt Q07912)", "assay": "Inhibition of TNK2 (unknown origin) assessed as remaining activity at 1 uM by Kinome scan method relative to control"}, "[24]": {"target": "Tyrosine-protein kinase ZAP-70 (Homo sapiens) (UniProt P43403)", "assay": "Inhibition of ZAP70 (unknown origin) assessed as remaining activity at 1 uM by Kinome scan method relative to control"}, "[25]": {"target": "Phosphatidylinositol 4,5-bisphosphate 3-kinase catalytic subunit alpha isoform (Homo sapiens, UniProt P42336, H1047L)", "assay": "Binding affinity to PIK3CA H1047L mutant (unknown origin) assessed as dissociation constant"}, "[26]": {"target": "T1, Phosphatidylinositol 4,5-bisphosphate 3-kinase catalytic subunit gamma isoform", "assay": "Binding affinity to PIK3CG (unknown origin) assessed as dissociation constant"}, "HepG2": {"test_system": "HepG2", "assay": "Induction of apoptosis in human HepG2 cells overexpressing MST2 assessed as necrosis cells at 3 uM by annexinV staining (Rvb =0.24 %)", "type": "functional"}, "[27]": {"target": "Serine/threonine-protein kinase 3 (Homo sapiens, UniProt Q13188, D109A)", "sequence (Q13188 whole entry D109A)": "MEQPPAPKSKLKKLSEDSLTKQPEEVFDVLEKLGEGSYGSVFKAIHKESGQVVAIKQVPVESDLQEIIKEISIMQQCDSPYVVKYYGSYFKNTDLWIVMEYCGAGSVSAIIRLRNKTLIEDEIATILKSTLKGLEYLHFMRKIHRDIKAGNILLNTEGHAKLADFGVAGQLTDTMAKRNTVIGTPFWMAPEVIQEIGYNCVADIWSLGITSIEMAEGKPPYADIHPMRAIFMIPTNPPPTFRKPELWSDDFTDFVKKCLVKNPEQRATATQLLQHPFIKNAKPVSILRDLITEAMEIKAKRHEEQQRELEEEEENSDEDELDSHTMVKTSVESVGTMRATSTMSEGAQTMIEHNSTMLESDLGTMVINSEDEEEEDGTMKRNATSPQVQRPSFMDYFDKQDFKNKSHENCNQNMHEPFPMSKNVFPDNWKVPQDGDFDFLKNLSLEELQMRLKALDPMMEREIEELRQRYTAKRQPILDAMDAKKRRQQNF"}},
  "data": [
    {"smiles": "CN1C(=O)c2sccc2N(C)c2nc(Nc3ccc(S(N)(=O)=O)cc3)ncc21", "values": [
      {"measurement": "Activity", "setting": "[1]", "result": 6.8, "unit": "%"},
      {"measurement": "Activity", "setting": "[2]", "result": 94, "unit": "%"},
      {"measurement": "Activity", "setting": "[3]", "result": 95, "unit": "%"},
      {"measurement": "Activity", "setting": "[4]", "result": 77, "unit": "%"},
      {"measurement": "Activity", "setting": "[5]", "result": 86, "unit": "%"},
      {"measurement": "Activity", "setting": "[6]", "result": 60, "unit": "%"},
      {"measurement": "Activity", "setting": "[7]", "result": 100, "unit": "%"},
      {"measurement": "Activity", "setting": "[8]", "result": 100, "unit": "%"},
      {"measurement": "Activity", "setting": "[9]", "result": 91, "unit": "%"},
      {"measurement": "Activity", "setting": "[10]", "result": 39, "unit": "%"},
      {"measurement": "Activity", "setting": "[11]", "result": 94, "unit": "%"},
      {"measurement": "Activity", "setting": "[12]", "result": 94, "unit": "%"},
      {"measurement": "Activity", "setting": "[13]", "result": 28, "unit": "%"},
      {"measurement": "Activity", "setting": "[14]", "result": 67, "unit": "%"},
      {"measurement": "Activity", "setting": "[15]", "result": 66, "unit": "%"},
      {"measurement": "Activity", "setting": "[16]", "result": 0.15, "unit": "%"},
      {"measurement": "Activity", "setting": "[17]", "result": 100, "unit": "%"},
      {"measurement": "Activity", "setting": "[18]", "result": 94, "unit": "%"},
      {"measurement": "Activity", "setting": "[19]", "result": 100, "unit": "%"},
      {"measurement": "Activity", "setting": "[20]", "result": 95, "unit": "%"},
      {"measurement": "Activity", "setting": "[21]", "result": 65, "unit": "%"},
      {"measurement": "Activity", "setting": "[22]", "result": 86, "unit": "%"},
      {"measurement": "Activity", "setting": "[23]", "result": 95, "unit": "%"},
      {"measurement": "Activity", "setting": "[24]", "result": 90, "unit": "%"},
      {"measurement": "Kd", "setting": "[25]", "result": 34, "unit": "nM"},
      {"measurement": "Kd", "setting": "[26]", "result": 4.8, "unit": "nM"},
      {"measurement": "Activity", "setting": "HepG2", "result": 0.27, "unit": "%"},
      {"measurement": "IC50", "setting": "[27]", "result": 1040, "unit": "nM"}
    ]}
  ]
}
